Experimental data as given in ChEMBL document CHEMBL1773051, “Anti-inflammatory triterpenes from the leaves of Rosa laevigata” (J Nat Prod, 2011).
Active and inactive are the calls of the source. No cut-off for these calls is given here.

Key:
RAW264.7 [1] = assay: Antiinflammatory activity against LPS-stimulated mouse RAW264.7 cells assessed as inhibition of IL-6 production at 0.5 to 50 ug/ml pretreated for 4 hrs followed by challenge with 1 ug/mL LPS for 48 hrs by ELISA relative to control; format: functional, cell-based
RAW264.7 [2] = assay: Antiinflammatory activity against LPS-stimulated mouse RAW264.7 cells assessed as inhibition of IL1-beta production at 0.5 to 50 ug/ml pretreated for 4 hrs followed by challenge with 1 ug/mL LPS for 48 hrs by ELISA relative to control; format: functional, cell-based
RAW264.7 [3] = assay: Antiinflammatory activity against LPS-stimulated mouse RAW264.7 cells assessed as inhibition of IL-10 production at 0.5 to 50 ug/ml pretreated for 4 hrs followed by challenge with 1 ug/mL LPS for 48 hrs by ELISA relative to control; format: functional, cell-based
RAW264.7 [4] = assay: Antiinflammatory activity against LPS-stimulated mouse RAW264.7 cells assessed as inhibition of TNFalpha production at 0.5 to 50 ug/ml pretreated for 4 hrs followed by challenge with 1 ug/mL LPS for 48 hrs by ELISA relative to control; format: functional, cell-based
RAW264.7 [5] = assay: Antiinflammatory activity against LPS-stimulated mouse RAW264.7 cells assessed as inhibition of nitric oxide production at 0.5 to 50 ug/ml pretreated for 4 hrs followed by challenge with 1 ug/mL LPS for 24 hrs by Griess reaction method relative to control
HEK293 [6] = assay: Antiinflammatory activity against LPS-stimulated NF-kappaB activated human HEK293 cells at 50 ug/ml pretreated for 4 hrs followed by challenge with LPS for 48 hrs by luciferase assay; format: functional, cell-based
Summary of the method: (§1)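 NF-κB reporter 293 cells grown in DMEM with 10% FBS, penicillin 100 U/mL and streptomycin 100 μg/mL. Compounds tested at 12.5, 25, 50, 100 and 200 μg/mL, added 4 h before stimulation with 1 μg/mL LPS for 48 h. Cells then washed twice in PBS (pH 7.4) and lysed in passive lysis buffer, and luciferase activity read.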

HEK293 [7] = assay: Antiinflammatory activity against LPS-stimulated NF-kappaB activated human HEK293 cells at 200 ug/ml pretreated for 4 hrs followed by challenge with LPS for 48 hrs by luciferase assay; format: functional, cell-based; summary of the method: as §1
HEK293 [8] = assay: Antiinflammatory activity against LPS-stimulated NF-kappaB activated human HEK293 cells at 12.5 ug/ml pretreated for 4 hrs followed by challenge with LPS for 48 hrs by luciferase assay; format: functional, cell-based; summary of the method: as §1
RAW264.7 [9] = assay: Cytotoxicity against LPS-stimulated mouse RAW264.7 cells assessed as decrease in cell viability upto 100 ug/mL for 4 hrs by MTT assay in presence of 10 ug/mL LPS measured after 24 hrs
HEK293 [10] = assay: Antiinflammatory activity against LPS-stimulated NF-kappaB activated human HEK293 cells at 25 ug/ml pretreated for 4 hrs followed by challenge with LPS for 48 hrs by luciferase assay; format: functional, cell-based; summary of the method: as §1
RAW264.7 [11] = assay: Cytotoxicity against LPS-stimulated mouse RAW264.7 cells assessed as cell viability upto 50 ug/mL for 4 hrs by MTT assay in presence of 0.01 to 1 ug/mL LPS measured after 24 hrs; format: cell-based
Summary of the method: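 Viability of RAW 264.7 cells measured by MTT colorimetric assay after 24 h incubation with compounds. Compounds were tested up to 50 μg/mL alongside LPS at 0.01, 0.1 or 1 μg/mL, and at 100 μg/mL with 10 μg/mL LPS.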

HEK293 [12] = assay: Antiinflammatory activity against LPS-stimulated NF-kappaB activated human HEK293 cells at 100 ug/ml pretreated for 4 hrs followed by challenge with LPS for 48 hrs by luciferase assay; format: functional, cell-based; summary of the method: as §1

SMILES | inhibition (RAW264.7 [1]) | inhibition (RAW264.7 [2]) | inhibition (RAW264.7 [3]) | inhibition (RAW264.7 [4]) | inhibition (RAW264.7 [5]) | Activity (HEK293 [6]) | Activity (HEK293 [7]) | Activity (HEK293 [8]) | Activity (RAW264.7 [9]) | Activity (HEK293 [10]) | Activity (RAW264.7 [11]) | Activity (HEK293 [12])
C[C@]12CCC(=O)C=C1CC[C@@H]1[C@@H]2[C@@H](O)C[C@@]2(C)[C@H]1CC[C@]2(O)C(=O)CO | Active | Active | Active | Active | Active |  |  |  |  |  |  | 
CC1(C)CC[C@]2(C(=O)O)CC[C@]3(C)C(=CC[C@@H]4[C@@]5(C)C[C@@H](O)[C@@H](O)[C@@](C)(CO)[C@@H]5CC[C@]43C)[C@@H]2C1 | Active | Active | Active | Active | Active | Active | Active | Active | Toxic | Active | Non-toxic | Active
CC1(C)CC[C@]2(C(=O)O)CC[C@]3(C)C(=C2C1)CC[C@@H]1[C@@]2(C)C[C@@H](O)[C@H](O)C(C)(C)[C@@H]2CC[C@]13C | Active | Active | Active | Active | Active | Active | Active | Active | Toxic | Active | Non-toxic | Active
CC(=O)[C@H](C)CCC1=CC2=CC[C@@H]3[C@@]4(C)C[C@@H](O)[C@H](O)[C@@](C)(CO)[C@@H]4CC[C@@]3(C)[C@]2(C)CC1 | Active | Active | Active | Active | Active | Active | Active | Active | Toxic | Active | Non-toxic | Active
C[C@@H]1CC[C@]2(C(=O)O)CC[C@]3(C)C(=CC[C@@H]4[C@@]5(C)C[C@@H](O)[C@H](O)[C@@](C)(CO)[C@@H]5CC[C@]43C)[C@@H]2[C@]1(C)O | Active | Active | Active | Active | Active | Active | Active | Active | Toxic | Active | Non-toxic | Active
